From ChEMBL document CHEMBL5154715, “Phenolic Lipids Derived from Cashew Nut Shell Liquid to Treat Metabolic Diseases” (J Med Chem, 2022)
pEC50: −log10 of the molar value. Activity calls are given as the source filed them. The rule behind the calls is not given here.

How the values were obtained:
[1] = biological target: T1, Peroxisome proliferator-activated receptor gamma (Homo sapiens) (UniProt P37231); test: Agonist activity at human PPARgamma expressed in HEK293 cells assessed as maximal activity by luciferase/beta-galactosidase reporter gene assay relative to rosiglitazone; type: cell-based
T1 sequence (whole entry): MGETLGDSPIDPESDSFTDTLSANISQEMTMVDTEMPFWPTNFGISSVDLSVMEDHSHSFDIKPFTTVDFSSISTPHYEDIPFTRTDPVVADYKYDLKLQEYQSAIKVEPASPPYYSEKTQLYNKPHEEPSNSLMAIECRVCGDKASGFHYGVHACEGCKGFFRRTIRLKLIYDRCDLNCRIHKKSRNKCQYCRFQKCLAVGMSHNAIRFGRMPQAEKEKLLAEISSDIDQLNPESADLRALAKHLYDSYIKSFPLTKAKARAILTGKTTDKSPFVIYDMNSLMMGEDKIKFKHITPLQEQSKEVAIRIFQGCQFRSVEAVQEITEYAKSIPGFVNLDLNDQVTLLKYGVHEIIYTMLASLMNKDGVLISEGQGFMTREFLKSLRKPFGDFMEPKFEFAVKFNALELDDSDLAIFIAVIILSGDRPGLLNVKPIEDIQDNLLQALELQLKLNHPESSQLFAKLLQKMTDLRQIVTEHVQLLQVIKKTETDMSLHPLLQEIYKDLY
Outline: (§1)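 HEK293 cells in charcoal-stripped FBS, calcium phosphate co-transfected with GAL4-hPPAR LBD fusion, UAS-luciferase and β-galactosidase. Ligand added 6–8 h post transfection, full dose–response, harvested 14–16 h later. Luciferase normalized to β-galactosidase.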

[2] = biological target: T2, Peroxisome proliferator-activated receptor alpha (Homo sapiens) (UniProt Q07869); test: Agonist activity at human PPARalpha expressed in HEK293 cells assessed as maximal activity by luciferase/beta-galactosidase reporter gene assay relative to GW7647; type: cell-based; outline: as §1
T2 sequence (whole entry): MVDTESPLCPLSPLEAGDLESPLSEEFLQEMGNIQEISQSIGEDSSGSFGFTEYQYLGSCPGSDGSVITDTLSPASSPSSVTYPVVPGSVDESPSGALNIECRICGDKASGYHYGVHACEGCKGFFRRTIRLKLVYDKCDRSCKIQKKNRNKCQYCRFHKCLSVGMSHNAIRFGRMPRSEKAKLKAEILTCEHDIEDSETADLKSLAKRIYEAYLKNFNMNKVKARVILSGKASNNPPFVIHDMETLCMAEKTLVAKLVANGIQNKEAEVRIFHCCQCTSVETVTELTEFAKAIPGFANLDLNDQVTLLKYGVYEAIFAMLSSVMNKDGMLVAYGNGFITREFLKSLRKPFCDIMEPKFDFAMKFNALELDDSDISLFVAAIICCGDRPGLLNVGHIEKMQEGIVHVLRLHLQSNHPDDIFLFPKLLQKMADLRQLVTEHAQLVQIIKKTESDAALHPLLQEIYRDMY

[3] = biological target: T3, Peroxisome proliferator-activated receptor gamma (Mus musculus) (UniProt P37238); test: Agonist activity at human PPARgamma in mouse 3T3-L1 cells assessed as induction of adipogenic differentiation at 25 uM measured after 11 days by Oil Red O staining analysis; type: cell-based; conditions: filed as agonist, time 11.0 day
T3 sequence (whole entry): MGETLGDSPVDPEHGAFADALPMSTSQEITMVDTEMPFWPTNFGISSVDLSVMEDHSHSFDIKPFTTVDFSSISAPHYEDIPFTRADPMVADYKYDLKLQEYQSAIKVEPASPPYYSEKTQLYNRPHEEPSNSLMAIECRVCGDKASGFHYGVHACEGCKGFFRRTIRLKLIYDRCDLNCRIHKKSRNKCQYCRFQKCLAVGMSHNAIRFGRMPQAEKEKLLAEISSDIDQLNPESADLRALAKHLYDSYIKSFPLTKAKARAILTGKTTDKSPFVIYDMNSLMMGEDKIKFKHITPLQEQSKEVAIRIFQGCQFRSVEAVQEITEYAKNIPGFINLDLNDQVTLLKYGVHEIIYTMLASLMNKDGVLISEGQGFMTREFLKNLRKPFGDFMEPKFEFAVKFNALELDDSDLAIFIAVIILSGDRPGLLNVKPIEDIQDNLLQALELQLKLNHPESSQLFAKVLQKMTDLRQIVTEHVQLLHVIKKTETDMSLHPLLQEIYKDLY
Outline: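 3T3-L1 cells differentiated for 11 days (IBMX/dexamethasone/insulin induction, then insulin, then maintenance medium) with 25 μM compound or 10 μM rosiglitazone from day 0. Cells formalin-fixed and stained with 0.6% Oil Red O. Lipid quantified spectrophotometrically after dye extraction.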

[4] = Metabolic stability in C57BL/6 mouse liver microsomes assessed as half life; type: ADME, Microsome; conditions: time 2 min
[5] = biological target: T1, Peroxisome proliferator-activated receptor gamma (Homo sapiens); test: Stabilization of human PPARgamma LBD assessed as change in melting temperature at 50 uM by thermal shift assay
[6] = biological target: T2, Peroxisome proliferator-activated receptor alpha (Homo sapiens); test: Agonist activity at human PPARalpha transfected in HEK293 cells assessed as relative luciferase unit at 50 uM measured after 16 hrs by luciferase reporter gene assay; type: cell-based; conditions: filed as agonist
Outline: (§2)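 GAL4-hPPAR (α or γ) plus UAS-luciferase and β-galactosidase transiently co-transfected into HEK293 cells, then treated with 50 μM compound for 16 h. RLU = luciferase/β-galactosidase × time, vehicle (DMSO) set to 1. Mean ± SD, N = 3; one-way ANOVA with Holm–Šidák vs vehicle.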

[7] = biological target: T1, Peroxisome proliferator-activated receptor gamma (Homo sapiens); test: Agonist activity at human PPARgamma transfected in HEK293 cells assessed as relative luciferase unit at 50 uM measured after 16 hrs by luciferase reporter gene assay; type: cell-based; conditions: filed as agonist; outline: as §2
[8] = biological target: T2, Peroxisome proliferator-activated receptor alpha (Homo sapiens); test: Stabilization of human PPARalpha LBD assessed as change in melting temperature at 25 uM by thermal shift assay
Outline: (§3)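 Purified hPPAR LBD at 1 mg/mL (∼25 μM) with ligand (α-LBD at 25 μM; γ- and δ-LBD at 50 μM). Static light scattering at 473 nm from 25 to 70 °C in 0.5 °C steps, 1 °C/min. Tm from four-parameter fit; ΔTm relative to DMSO; mean ± SEM, N = 3.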

[9] = biological target: T4, Peroxisome proliferator-activated receptor gamma (Homo sapiens, UniProt P37231); test: Agonist activity at human PPARgamma expressed in HEK293 cells by luciferase/beta-galactosidase reporter gene assay; type: cell-based; outline: as §1
T4 sequence (P37231 whole entry): T1 sequence (whole entry)

[10] = biological target: T5, Peroxisome proliferator-activated receptor delta (Homo sapiens) (UniProt Q03181); test: Stabilization of human PPARdelta LBD assessed as change in melting temperature at 50 uM by thermal shift assay
T5 sequence (whole entry): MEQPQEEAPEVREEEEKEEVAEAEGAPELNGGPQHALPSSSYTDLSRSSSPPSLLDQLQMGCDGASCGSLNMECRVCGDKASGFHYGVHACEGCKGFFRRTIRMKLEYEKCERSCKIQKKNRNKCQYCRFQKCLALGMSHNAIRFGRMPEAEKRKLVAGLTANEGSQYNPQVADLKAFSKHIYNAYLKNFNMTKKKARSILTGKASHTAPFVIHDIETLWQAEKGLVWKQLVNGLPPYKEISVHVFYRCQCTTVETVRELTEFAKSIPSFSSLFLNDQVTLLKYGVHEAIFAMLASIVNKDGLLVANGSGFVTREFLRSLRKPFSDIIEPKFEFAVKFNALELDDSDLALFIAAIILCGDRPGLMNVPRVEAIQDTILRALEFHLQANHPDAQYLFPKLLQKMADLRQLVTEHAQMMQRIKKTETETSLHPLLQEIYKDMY

[11] = Metabolic stability in C57BL/6 mouse liver microsomes assessed as parent compound remaining incubated for 120 mins; type: ADME, Microsome; conditions: read-out: Stability
Danio rerio [12] = test: In vivo agonist activity at human GFP-tagged PPARalpha in transgenic zebrafish assessed as increase in GFP expression in brain at 8.9 uM measured after 14 hrs by microscopy
[13] = biological target: T6, Peroxisome proliferator-activated receptor alpha (Homo sapiens, UniProt Q07869); test: Agonist activity at human PPARalpha expressed in HEK293 cells by luciferase/beta-galactosidase reporter gene assay; type: cell-based; outline: as §1
T6 sequence (Q07869 whole entry): T2 sequence (whole entry)

[14] = biological target: T5, Peroxisome proliferator-activated receptor delta (Homo sapiens); test: Stabilization of human PPARdelta LBD assessed as change in melting temperature at 50 uM by thermal shift assay; outline: as §3
[15] = biological target: T1, Peroxisome proliferator-activated receptor gamma (Homo sapiens); conditions: dose 50.0 µM
Danio rerio [16] = test: In vivo agonist activity at human GFP-tagged PPARgamma in transgenic zebrafish assessed as increase in GFP expression in tail bud at 0.1 uM measured after 14 hrs by microscopy

CCCCCCCCCCCCCCCc1cccc(OC(C)(C)C(=O)OCC)c1
Emax [1]: 30%
Emax [2]: 5%
Activity [3]: Active
half-life [4]: 5.58 h
ΔTm [5]: 0.2 °C
Activity [6]: Active
Activity [7]: Active
ΔTm [8]: 0.6 °C
pEC50 [9]: 5.41
ΔTm [10]: 0.5 °C
remaining at 2 h [11]: 78%
Activity (Danio rerio [12]): Active
pEC50 [13]: 5.05

O=C(O)COc1ccc(SCC=C(c2ccc(Br)cc2)c2ccc(Br)cc2)cc1Cl
ΔTm [14]: 7.7 °C

CN(CCOc1ccc(CC2SC(=O)NC2=O)cc1)c1ccccn1 (configuration not stated)
ΔTm [15]: 5 °C
Activity (Danio rerio [16]): Active
ΔTm [5]: 5 °C
